Here are results for one molecule from ChEMBL document CHEMBL4304827, “Design, synthesis and evaluation of structurally diverse chrysin-chromene-spirooxindole hybrids as anticancer agents” (Bioorg Med Chem, 2019).

The test system of experiment [1] is A549. Briefly: Inhibition of colony formation in human A549 cells cultured in plate assessed as decrease in size and number of colonies formed incubated for 10 days by crystal violet staining based fluorescence microscopy. The format is functional, cell-based. An outline of the steps: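 Log-phase A549 cells were seeded at 1 × 10^3/well and cultured 24 h. Medium containing various concentrations was added and cells were grown 10 days. Colonies were fixed in 4% paraformaldehyde for 30 min, stained with 0.1% crystal violet and imaged by microscopy. Colony percentage was calculated relative to control colonies. Mean ± SD, ≥3 experiments.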

Experiment [2] relates to A549. Briefly: Antimigratory activity in human A549 cells assessed as reduction in cell invasion incubated for 36 hrs by matrigel transwell migration assay. The format is functional, cell-based. An outline of the steps:
(§1)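 Cells were suspended at 1 × 10^4/mL in RPMI-1640 with 1% FBS and seeded in the upper chamber. For the invasion assay the upper chamber was coated with Matrigel. The lower chamber held medium with 10% FBS. Compound was given at various concentrations for 36 h. Membranes were methanol-fixed and stained with 0.1% crystal violet. Cells on the lower side were counted relative to control (100%). Mean ± SD, ≥3 experiments.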

Experiment [3] deals with A549. As to the kind of experiment: Induction of apoptosis in human A549 cells assessed as necrotic cells at 50 uM incubated for 24 hrs by annexin V FITC and PI staining based flow cytometry (reference value: 2.43%). It counts as functional.
Experiment [4] deals with A549. Briefly: Induction of apoptosis in human A549 cells assessed as upregulation of Cyt c protein expression incubated for 24 hrs by Western blot analysis. The format is functional, cell-based. An outline of the steps: (§2)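 A549 cells were treated with various concentrations for 24 h and lysed in RIPA buffer with 1 mM PMSF. Protein (20 μg) was resolved on 8-12% SDS-PAGE and transferred to PVDF. Membranes were blocked in 5% milk and probed with primary antibodies overnight at 4 °C, then with anti-rabbit secondary. Bands were quantified by densitometry. Mean ± SD, ≥3 experiments.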
(In general: Immunoblotting shows a protein as a band on a membrane.)

The subject of experiment [5] is A549. Briefly: Induction of apoptosis in human A549 cells assessed as upregulation of p21 protein expression incubated for 24 hrs by Western blot analysis. It counts as functional, cell-based. An outline of the steps: as §2
Experiment [6] deals with A549. As to the kind of experiment: Induction of apoptosis in human A549 cells assessed as upregulation of Bax protein expression at 10 uM by Western blot analysis. The settings on record: TDE = time-dependent effect. The format is functional, cell-based. An outline of the steps: (§3)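 A549 cells were exposed to 10 μM for different times and lysed in RIPA buffer with 1 mM PMSF. Protein (20 μg) was separated on 8-12% SDS-PAGE and transferred to PVDF. Membranes were blocked in 5% milk and incubated with primary antibodies overnight at 4 °C, then with anti-rabbit secondary. Bands were quantified by densitometry. Mean ± SD, ≥3 experiments.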

In experiment [7] the test system is A549. Briefly: Antimigratory activity in human A549 cells assessed as reduction in wound healing incubated for 36 hrs by wound healing assay. The format is functional, cell-based. An outline of the steps:
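Confluent A549 monolayers, seeded at 1 × 10^5 cells/well, were scratched with a pipette tip. Medium was replaced with medium containing various concentrations and cells were incubated 36 h. Migration area was measured by microscopy and expressed as a percentage of control (control = 100%). Mean ± SD, ≥3 independent experiments.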

Experiment [8] relates to A549. Briefly: Induction of apoptosis in human A549 cells assessed as downregulation of Bcl2 protein expression at 10 uM by Western blot analysis. It counts as functional, cell-based. As to conditions: TDE = time-dependent effect. The method, boiled down: as §3
In experiment [9] the test system is A549. As to the kind of experiment: Induction of apoptosis in human A549 cells assessed as viable cells at 25 uM incubated for 24 hrs by annexin V FITC and PI staining based flow cytometry (reference value: 95.7%). It counts as functional. The settings on record: A549, 24 h, read-out: Activity. A general note: Flow cytometry measures light scatter and fluorescence of single cells or particles in a stream.

The subject of a further experiment is K562. Briefly: Antiproliferative activity against human K562 cells assessed as reduction in cell proliferation incubated for 48 hrs by MTT assay. As to conditions: K562, 48 h. It counts as functional, cell-based. The method, boiled down:
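Log-phase cells were plated at 5 × 10^3/well in RPMI-1640 with 10% FBS and cultured 24 h. Compounds were added at graded concentrations (DMSO <0.1%) for 48 h. MTT (5 mg/mL) was added for about 4 h, formazan was dissolved in DMSO and A490 was read. IC50 was calculated from ≥3 independent experiments and reported as mean ± SD. Chrysin served as positive control.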

Experiment [10] deals with A549. As to the kind of experiment: Induction of apoptosis in human A549 cells assessed as upregulation of p21 protein expression at 10 uM by Western blot analysis. The format is functional, cell-based. The settings on record: TDE = time-dependent effect. An outline of the steps:
as §3

In experiment [11] the test system is A549. As to the kind of experiment: Induction of apoptosis in human A549 cells assessed as increase in caspase 3 activity incubated for 24 hrs by colorimetry. It counts as functional, cell-based. The method, boiled down: (§4)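 A549 cells were plated at 3 × 10^5/well and cultured 12 h, then treated with various concentrations for 24 h. Cells were lysed on ice for 60 min. Lysate containing 200 μg protein was incubated with caspase-3, -8 or -9 colorimetric substrate at 37 °C for 4 h in the dark, and A405 was read. Activation = (treated − blank)/(control − blank). Mean ± SD, ≥3 experiments.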

Experiment [12] concerns A549. Briefly: Induction of apoptosis in human A549 cells assessed as early apoptotic cells at 5 uM incubated for 24 hrs by annexin V FITC and PI staining based flow cytometry (reference value: 0.53%). The format is functional.
Experiment [13] has as its system A549. Briefly: Induction of apoptosis in human A549 cells assessed as increase in caspase 8 activity at 100 uM incubated for 24 hrs by colorimetry relative to control. The format is functional. An outline of the steps:
as §4

For experiment [14], the system named is A549. Briefly: Induction of apoptosis in human A549 cells assessed as increase in DNA ladder formation incubated for 24 hrs by agarose gel electrophoresis method. It counts as functional, cell-based. The method, boiled down: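 A549 cells were treated with various concentrations for 24 h. Genomic DNA was isolated by lysis, RNase A and proteinase K digestion, then ethanol precipitation. DNA was run on a 2% agarose gel to visualize ladder formation.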

The test system of experiment [15] is A549. Briefly: Induction of apoptosis in human A549 cells assessed as late apoptotic cells at 25 uM incubated for 24 hrs by annexin V FITC and PI staining based flow cytometry (reference value: 1.32%). It counts as functional.
The subject of experiment [16] is A549. As to the kind of experiment: Induction of apoptosis in human A549 cells assessed as increase in caspase 3 activity at 100 uM incubated for 24 hrs by colorimetry relative to control. It counts as functional. An outline of the steps:
as §4

For experiment [17], the system named is A549. As to the kind of experiment: Inhibition of colony formation in human A549 cells culture in 0.3% RPMI-1640 medium agar assessed as decrease in size and number of colonies formed incubated for 20 days by NBT staining based assay. The format is functional, cell-based. An outline of the steps:
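A549 cells at 1 × 10^5 cells/mL were treated with various concentrations in 0.3% medium-agar layered over 0.6% medium-agar. Cultures were kept at 37 °C and 5% CO2. Methods give 14 days; the figure legend gives 20 days. Colonies were stained with 1.5 mg/mL NBT and counted as a percentage of control. Mean ± SD, ≥3 experiments.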

Experiment [18] has as its system A549. As to the kind of experiment: Induction of apoptosis in human A549 cells assessed as increase in caspase 9 activity incubated for 24 hrs by colorimetry. It counts as functional, cell-based. The method, boiled down:
as §4

Experiment [19] has as its system A549. Briefly: Induction of apoptosis in human A549 cells assessed as early apoptotic cells at 25 uM incubated for 24 hrs by annexin V FITC and PI staining based flow cytometry (reference value: 0.53%). It counts as functional.
Experiment [20] has as its system A549. Briefly: Induction of apoptosis in human A549 cells assessed as viable cells at 50 uM incubated for 24 hrs by annexin V FITC and PI staining based flow cytometry (reference value: 95.7%). As to conditions: A549, 24 h, read-out: Activity. It counts as functional.
Experiment [21] has as its system A549. As to the kind of experiment: Antimigratory activity in human A549 cells assessed as reduction in cell migration incubated for 36 hrs by transwell migration assay. The format is functional, cell-based. An outline of the steps: as §1

As a reminder, the IC50 is the midpoint of a concentration-inhibition curve. Regarding `CN1C(=O)C2(C(C#N)=C(N)Oc3cc4oc(-c5ccccc5)cc(=O)c4c(O)c32)c2cc(Br)ccc21` (configuration not stated), the inhibition result in the experiment with A549 [1] is “Dose-dependent effect”; in the experiment on A549 [2], “Dose-dependent effect”; in the experiment with A549 [7], “Dose-dependent effect”; with A549 [8], “Tde”; in the experiment with A549 [17], “Dose-dependent effect”; with A549 [21] it was “Dose-dependent effect”. Moreover, the Activity is 6.11% in the experiment with A549 [3]; “Dose-dependent effect” with A549 [4]; “Dose-dependent effect” in the experiment on A549 [5]; “Tde” in the experiment with A549 [6]; “Tde” with A549 [10]; “Dose-dependent effect” in the experiment with A549 [11]. The Activity with A549 [12] was 6.53%; in the experiment on A549 [14], “Dose-dependent effect”; in the experiment on A549 [15], 13.7%; in the experiment with A549 [18] it was “Dose-dependent effect”; with A549 [19], 9.8%. In addition, the viability at 25 µM in the experiment with A549 [9] was determined as 73.5%. For the same molecule, the IC50 in the experiment with K562 came to 4.1 µM. The “fold change (FC)” value with A549 [13] came to 2.98; with A549 [16], 5.24. Besides, the viability at 50 µM in the experiment on A549 [20] was determined as 59.8%.
